Results reported in ChEMBL document CHEMBL1828572, “Combination of two pharmacophoric systems: synthesis and pharmacological evaluation of spirocyclic pyranopyrazoles with high σ₁ receptor affinity” (J Med Chem, 2011).
pIC50, pKi: −log10 of the molar value. Activity calls are given as the source filed them. The calls are words filed in the database; no cut-off is given here.

Assays:
[1] = Selectivity ratio of alpha-2A adrenergic receptor to guinea pig sigma1 receptor
[2] = target: T1, 5-hydroxytryptamine receptor 1A (Homo sapiens, UniProt P08908); assay: Binding affinity to 5-HT1A receptor
T1 sequence (P08908 whole entry): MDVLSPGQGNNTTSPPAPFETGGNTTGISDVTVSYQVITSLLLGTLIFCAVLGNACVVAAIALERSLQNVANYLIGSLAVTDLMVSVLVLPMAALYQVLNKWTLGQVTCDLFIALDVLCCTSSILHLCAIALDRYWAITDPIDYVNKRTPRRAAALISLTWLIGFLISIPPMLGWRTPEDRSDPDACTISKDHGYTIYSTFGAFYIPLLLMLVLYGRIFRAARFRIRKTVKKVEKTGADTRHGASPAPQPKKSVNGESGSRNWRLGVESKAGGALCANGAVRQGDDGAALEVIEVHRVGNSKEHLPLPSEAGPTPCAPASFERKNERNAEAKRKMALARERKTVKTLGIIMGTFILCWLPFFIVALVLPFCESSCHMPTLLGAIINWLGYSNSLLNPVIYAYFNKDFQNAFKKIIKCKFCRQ

[3] = Selectivity ratio of alpha-1A adrenergic receptor to guinea pig sigma1 receptor
[4] = Selectivity ratio of 5-HT1A receptor to guinea pig sigma1 receptor
[5] = target: T2, Alpha-2A adrenergic receptor (Homo sapiens, UniProt P08913); assay: Binding affinity to alpha-2A adrenergic receptor
T2 sequence (P08913 whole entry): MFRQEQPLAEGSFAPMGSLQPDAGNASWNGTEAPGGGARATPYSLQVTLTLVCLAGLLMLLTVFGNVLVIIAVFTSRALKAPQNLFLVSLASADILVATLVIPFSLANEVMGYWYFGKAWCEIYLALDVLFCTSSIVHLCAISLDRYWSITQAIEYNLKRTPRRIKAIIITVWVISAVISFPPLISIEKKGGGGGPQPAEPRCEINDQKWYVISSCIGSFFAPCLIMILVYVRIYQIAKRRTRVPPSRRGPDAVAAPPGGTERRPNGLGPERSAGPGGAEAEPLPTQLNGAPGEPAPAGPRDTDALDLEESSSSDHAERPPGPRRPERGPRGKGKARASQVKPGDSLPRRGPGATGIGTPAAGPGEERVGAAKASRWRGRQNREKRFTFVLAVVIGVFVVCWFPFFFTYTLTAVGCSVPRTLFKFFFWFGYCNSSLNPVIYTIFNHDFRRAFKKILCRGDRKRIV

[6] = target: Sigma non-opioid intracellular receptor 1 (Cavia porcellus, UniProt Q60492); assay: Displacement of (+)-[3H]pentazocine from guinea pig brain sigma 1 receptor after 180 mins by scintillation counting
[7] = Selectivity ratio of 5-HT transporter to guinea pig sigma1 receptor
[8] = species on record: Sus scrofa; assay: Displacement of (+)-[3H]MK-801 from pig NMDA receptor PCP binding site at 1 uM
In short: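 PCP site of the NMDA receptor: competition against [3H]-(+)-MK-801 in fresh pig brain cortex membranes. Test compounds at 1 μM.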

[9] = Displacement of [3H]ditolylguanidine from rat liver sigma 2 receptor by scintillation counting
In short: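 σ2 sites from rat liver homogenate, labelled with nonselective [3H]-ditolylguanidine. 500 nM unlabelled (+)-pentazocine masks σ1 sites. Competition with six test concentrations, usually in triplicate. Bound radioactivity counted by scintillation. IC50 by nonlinear regression and Ki by Cheng–Prusoff; mean ± SEM from three independent experiments for high-affinity ligands.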

[10] = target: T3, Alpha-1A adrenergic receptor (Homo sapiens, UniProt P35348); assay: Binding affinity to alpha-1A adrenergic receptor
T3 sequence (P35348 whole entry): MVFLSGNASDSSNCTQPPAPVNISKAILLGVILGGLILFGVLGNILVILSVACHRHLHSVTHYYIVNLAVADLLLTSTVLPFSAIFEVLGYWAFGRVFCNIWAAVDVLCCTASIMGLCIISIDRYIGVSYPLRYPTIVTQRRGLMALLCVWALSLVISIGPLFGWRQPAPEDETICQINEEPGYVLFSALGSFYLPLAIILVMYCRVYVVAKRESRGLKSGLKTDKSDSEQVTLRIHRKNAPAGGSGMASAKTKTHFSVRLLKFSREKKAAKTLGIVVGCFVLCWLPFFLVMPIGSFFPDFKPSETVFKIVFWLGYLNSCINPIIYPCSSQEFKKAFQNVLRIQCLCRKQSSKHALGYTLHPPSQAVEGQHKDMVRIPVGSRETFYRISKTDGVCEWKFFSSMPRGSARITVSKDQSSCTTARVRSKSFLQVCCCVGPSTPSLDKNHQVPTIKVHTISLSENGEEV

[11] = target: Sodium-dependent serotonin transporter (Homo sapiens, UniProt P31645); assay: Binding affinity to 5-HT transporter
[12] = system: Mus musculus; assay: Antiallodynic activity against capsaicin-induced nocifensive behavior in mouse assessed as paw withdrawal latency to von Frey filament-induced pain at 32 mg/kg administered 30 mins before and measured 15 mins after capsaicin challenge; format: functional
In short: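 Mechanical allodynia model in mice: capsaicin injected subplantarly into the midplantar surface of the right hind paw, and test compound given 30 min beforehand. Withdrawal latency to a 1 g von Frey filament was read 15 min after capsaicin. 32 mg/kg was the highest dose tested.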

[13] = system: Mus musculus; assay: Antiallodynic activity against capsaicin-induced nocifensive behavior in mouse assessed as paw withdrawal latency to von Frey filament-induced pain at 0.5 mg/kg administered 30 mins before and measured 15 mins after capsaicin challenge; format: functional, organism-based; parameters: dose 0.5 mg/kg

Chain of Sigma non-opioid intracellular receptor 1 (Q60492 whole entry): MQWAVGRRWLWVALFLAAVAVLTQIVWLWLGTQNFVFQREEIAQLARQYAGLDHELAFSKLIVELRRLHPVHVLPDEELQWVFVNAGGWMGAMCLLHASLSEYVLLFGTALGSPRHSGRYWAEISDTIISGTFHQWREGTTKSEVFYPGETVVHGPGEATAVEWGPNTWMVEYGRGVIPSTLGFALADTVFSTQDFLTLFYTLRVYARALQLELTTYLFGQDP
Chain of Sodium-dependent serotonin transporter (P31645 whole entry): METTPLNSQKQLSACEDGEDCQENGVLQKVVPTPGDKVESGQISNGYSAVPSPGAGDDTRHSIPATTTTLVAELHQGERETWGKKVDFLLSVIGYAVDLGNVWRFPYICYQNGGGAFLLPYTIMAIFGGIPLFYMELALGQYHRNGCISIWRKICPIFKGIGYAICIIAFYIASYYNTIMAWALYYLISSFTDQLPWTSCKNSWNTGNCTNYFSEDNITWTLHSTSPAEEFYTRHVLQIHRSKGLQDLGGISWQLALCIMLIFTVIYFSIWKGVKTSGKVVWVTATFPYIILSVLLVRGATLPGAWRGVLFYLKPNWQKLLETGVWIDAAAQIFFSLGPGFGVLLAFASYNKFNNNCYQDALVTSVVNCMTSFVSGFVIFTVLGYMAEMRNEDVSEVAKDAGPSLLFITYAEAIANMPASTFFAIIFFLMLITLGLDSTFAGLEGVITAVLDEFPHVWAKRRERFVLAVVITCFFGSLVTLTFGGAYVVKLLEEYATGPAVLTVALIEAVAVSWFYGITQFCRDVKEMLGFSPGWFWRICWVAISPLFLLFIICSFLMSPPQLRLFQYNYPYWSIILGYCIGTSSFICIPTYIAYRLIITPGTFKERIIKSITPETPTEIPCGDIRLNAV

SMILES	pKi [6]	Activity [8]	pKi [9]	other results
CCCCCCCCN1CCC2(CC1)OC(OC)Cc1c2cnn1-c1ccccc1 (centres undefined)	8.54	inactive	6.68	Ratio [1]: 1000; pIC50 [2]: < 6.00; Ratio [3]: 1000; Ratio [4]: 1000; pIC50 [5]: < 6.00; Ratio [7]: 1000; pIC50 [10]: < 6.00; pIC50 [11]: < 6.00
COc1ccc(CN2CCC3(CC2)OC(OC)Cc2c3cnn2-c2ccccc2)cc1 (centres undefined)	8.82	inactive	6.03	
COC1Cc2c(cnn2-c2ccccc2)C2(CCN(CCCCc3ccccc3)CC2)O1 (centres undefined)		inactive	6.37	
Cn1ncc2c1CCOC21CCN(Cc2ccccc2)CC1		inactive	6.72	
COC1Cc2c(cnn2-c2ccccc2)C2(CCNCC2)O1 (centres undefined)	< 6.00	inactive	< 6.00	
CCCN1CCC2(CC1)OC(OC)Cc1c2cnn1-c1ccccc1 (centres undefined)	7.48	inactive	< 6.00	
c1ccc(-n2ncc3c2CCOC32CCN(CC3CCCCC3)CC2)cc1		inactive	7.37	
COC1Cc2c(cnn2-c2ccccc2)C2(CCN(Cc3ccco3)CC2)O1 (centres undefined)		inactive	< 6.00	
COC1Cc2c(cnn2C)C2(CCN(Cc3ccc(F)cc3)CC2)O1 (centres undefined)		inactive	< 6.00	
COC1Cc2c(cnn2-c2ccccc2)C2(CCN(CCC(C)C)CC2)O1 (centres undefined)		inactive	6.50	Ratio [1]: 1000; pIC50 [2]: < 6.00; Ratio [3]: 1000; Ratio [4]: 1000; pIC50 [5]: < 6.00; Ratio [7]: 1000; pIC50 [10]: < 6.00; pIC50 [11]: < 6.00
Cn1ncc2c1CC(O)OC21CCN(Cc2ccccc2)CC1 (centres undefined)		inactive	< 6.00	
CC(C)CCN1CCC2(CC1)OCCc1c2cnn1-c1ccccc1		inactive	7.08	
OC1Cc2c(cnn2-c2ccccc2)C2(CCN(Cc3ccccc3)CC2)O1 (centres undefined)		inactive	< 6.00	
C=C(C)CCN1CCC2(CC1)OCCc1c2cnn1-c1ccccc1	9.01	inactive	6.57	
C1=Cc2c(cnn2-c2ccccc2)C2(CCN(Cc3ccccc3)CC2)O1		inactive	6.25	
C=C(C)CCN1CCC2(CC1)OC(OC)Cc1c2cnn1-c1ccccc1 (centres undefined)	8.80	inactive	< 6.00	Activity [12]: 25%; Activity [13]: inactive
CCCCCN1CCC2(CC1)OC(OC)Cc1c2cnn1-c1ccccc1 (centres undefined)		inactive	6.47	
COC1OC2(CCN(Cc3ccccc3)CC2)c2ccccc21 (centres undefined)		inactive		
CCCN1CCC2(CC1)OC(OC)Cc1c2cnn1C (centres undefined)	< 6.00	inactive	< 6.00	
Cn1ncc2c1CCOC21CCN(CCCc2ccccc2)CC1		inactive	< 6.00	
